Experimental data from ChEMBL document CHEMBL4402598, “Design and Synthesis of Bitopic 2-Phenylcyclopropylmethylamine (PCPMA) Derivatives as Selective Dopamine D3 Receptor Ligands” (J Med Chem, 2020).

How the values were obtained:
[1] = Cmax in ICR mouse at 10 mg/kg, po by LC-MS/MS analysis; assay type: ADME, organism-based; set-up: dose 10 mg/kg, route oral; settings: in vivo
Summary of the method: (§1)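 Male ICR mice (6-8 weeks, ~25 g) dosed with compound dissolved in saline, 5 mg/kg iv or 10 mg/kg po, nine animals per group. Samples stored at -80 °C; drug quantified by LC-MS/MS.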

D(1A) dopamine receptor = D(1A) dopamine receptor (Homo sapiens, UniProt P21728); assay: Displacement of [3H]-SCH23390 from recombinant human D1 receptor transiently expressed in HEKT cell membranes measured after 90 mins by microbeta scintillation counting method
D(1A) dopamine receptor, sequence (P21728 whole entry): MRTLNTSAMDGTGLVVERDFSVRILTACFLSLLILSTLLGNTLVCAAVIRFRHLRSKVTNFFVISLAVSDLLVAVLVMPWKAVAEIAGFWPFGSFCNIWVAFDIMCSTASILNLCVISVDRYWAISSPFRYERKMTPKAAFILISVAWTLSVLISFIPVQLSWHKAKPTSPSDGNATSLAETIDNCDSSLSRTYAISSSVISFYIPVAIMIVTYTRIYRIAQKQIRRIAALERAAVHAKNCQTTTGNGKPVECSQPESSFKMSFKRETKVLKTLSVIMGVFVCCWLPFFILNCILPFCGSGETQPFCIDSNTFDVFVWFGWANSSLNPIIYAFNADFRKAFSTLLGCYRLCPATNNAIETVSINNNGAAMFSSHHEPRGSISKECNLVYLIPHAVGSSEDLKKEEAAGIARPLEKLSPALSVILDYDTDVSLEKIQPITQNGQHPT

D(2) dopamine receptor = D(2) dopamine receptor (Homo sapiens, UniProt P14416); assay: Displacement of [3H]-N-methylspiperone from recombinant human D2 receptor stably expressed in fibroblast cell membranes measured after 90 mins by microbeta scintillation counting method
D(2) dopamine receptor, sequence (P14416 whole entry): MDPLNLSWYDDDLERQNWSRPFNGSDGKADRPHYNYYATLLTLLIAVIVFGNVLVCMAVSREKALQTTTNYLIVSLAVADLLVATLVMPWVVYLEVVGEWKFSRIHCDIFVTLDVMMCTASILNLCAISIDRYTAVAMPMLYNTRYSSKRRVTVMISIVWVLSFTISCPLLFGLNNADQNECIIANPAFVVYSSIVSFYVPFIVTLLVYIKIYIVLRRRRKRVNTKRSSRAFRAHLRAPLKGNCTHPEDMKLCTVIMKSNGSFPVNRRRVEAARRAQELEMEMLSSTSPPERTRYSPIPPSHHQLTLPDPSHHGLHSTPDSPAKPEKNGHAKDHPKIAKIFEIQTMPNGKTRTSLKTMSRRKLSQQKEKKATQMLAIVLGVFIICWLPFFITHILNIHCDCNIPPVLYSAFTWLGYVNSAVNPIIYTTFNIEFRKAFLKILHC

D(4) dopamine receptor = molecular target: T1, D(4) dopamine receptor (Homo sapiens, UniProt P21917); assay: Displacement of [3H]-N-methylspiperone from recombinant human D4 receptor stably expressed in HEK cell membranes measured after 90 mins by microbeta scintillation counting method
T1 sequence (P21917 whole entry): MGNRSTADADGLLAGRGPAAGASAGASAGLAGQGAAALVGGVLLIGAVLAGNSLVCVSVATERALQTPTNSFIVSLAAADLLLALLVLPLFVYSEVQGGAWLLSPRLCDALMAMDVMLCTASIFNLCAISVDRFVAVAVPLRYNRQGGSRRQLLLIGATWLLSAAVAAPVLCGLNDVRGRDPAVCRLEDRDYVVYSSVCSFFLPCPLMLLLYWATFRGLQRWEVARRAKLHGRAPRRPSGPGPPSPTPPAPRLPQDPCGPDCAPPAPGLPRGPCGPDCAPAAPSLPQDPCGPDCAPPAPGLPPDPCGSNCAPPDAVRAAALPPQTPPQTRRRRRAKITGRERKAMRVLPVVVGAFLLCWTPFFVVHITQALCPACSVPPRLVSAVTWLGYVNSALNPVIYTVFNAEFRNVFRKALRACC

D(1B) dopamine receptor = D(1B) dopamine receptor (Homo sapiens, UniProt P21918); assay: Displacement of [3H]-SCH23390 from recombinant human D5 receptor transiently expressed in HEKT cell membranes measured after 90 mins by microbeta scintillation counting method
D(1B) dopamine receptor, sequence (P21918 whole entry): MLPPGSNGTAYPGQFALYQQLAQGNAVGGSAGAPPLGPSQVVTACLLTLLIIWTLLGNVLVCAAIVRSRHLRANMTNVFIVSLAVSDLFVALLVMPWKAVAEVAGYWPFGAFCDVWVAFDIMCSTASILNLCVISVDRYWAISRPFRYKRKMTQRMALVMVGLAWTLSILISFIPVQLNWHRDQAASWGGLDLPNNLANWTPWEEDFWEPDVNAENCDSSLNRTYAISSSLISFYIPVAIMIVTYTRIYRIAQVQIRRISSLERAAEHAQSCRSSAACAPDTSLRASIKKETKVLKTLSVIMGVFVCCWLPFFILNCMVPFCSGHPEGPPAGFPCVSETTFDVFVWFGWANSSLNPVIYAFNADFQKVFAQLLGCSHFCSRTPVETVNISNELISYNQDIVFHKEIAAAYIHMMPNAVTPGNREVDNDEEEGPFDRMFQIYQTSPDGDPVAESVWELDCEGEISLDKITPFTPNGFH

[2] = molecular target: T2, 5-hydroxytryptamine receptor 2C (Homo sapiens, UniProt P28335); assay: Displacement of [3H]-Mesulergine from recombinant human 5HT2C receptor expressed in HEKT cell membranes measured after 90 mins by microbeta scintillation counting method
T2 sequence (P28335 whole entry): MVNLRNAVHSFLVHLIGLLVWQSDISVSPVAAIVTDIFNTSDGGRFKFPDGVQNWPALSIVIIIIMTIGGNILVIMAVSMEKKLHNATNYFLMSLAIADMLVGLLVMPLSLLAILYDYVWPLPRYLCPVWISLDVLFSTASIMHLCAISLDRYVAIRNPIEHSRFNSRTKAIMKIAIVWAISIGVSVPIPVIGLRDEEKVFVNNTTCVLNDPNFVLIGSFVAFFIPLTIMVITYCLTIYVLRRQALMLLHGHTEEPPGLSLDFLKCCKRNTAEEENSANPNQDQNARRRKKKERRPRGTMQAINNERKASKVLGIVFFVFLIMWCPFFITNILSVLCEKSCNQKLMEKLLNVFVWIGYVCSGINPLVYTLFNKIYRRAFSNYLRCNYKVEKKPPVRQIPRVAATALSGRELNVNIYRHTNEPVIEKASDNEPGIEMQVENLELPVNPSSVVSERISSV

[3] = molecular target: T2, 5-hydroxytryptamine receptor 2C; assay: Antagonist activity at human 5HT2C receptor stably expressed in HEK293 cells co-expressing Gq assessed as inhibition of 5-HT-induced calcium mobilization preincubated for 15 mins followed by 5-HT addition and measured at 1 sec interval for 60 secs by Fluo-4 calcium dye based FLIPR assay; assay type: functional, cell-based
Summary of the method: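 5-HT2C stably transfected HEK293 cells, loaded with Fluo-4 Direct (HBSS, 20 mM HEPES pH 7.4, 2.5 mM probenecid; 50 min 37 °C, 10 min room temperature). Test compound added, then 5-HT (final 1 nM) 15 min later.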

[4] = molecular target: 5-hydroxytryptamine receptor 2A (Homo sapiens, UniProt P28223); assay: Agonist activity at 5HT2A receptor (unknown origin) expressed in HEK293 cells co-expressing Gq assessed as induction of calcium mobilization measured at 1 sec interval for 60 secs by Fluo-4 calcium dye based FLIPR assay; assay type: cell-based; settings: hek293, 1 min
5-hydroxytryptamine receptor 2A, sequence (P28223 whole entry): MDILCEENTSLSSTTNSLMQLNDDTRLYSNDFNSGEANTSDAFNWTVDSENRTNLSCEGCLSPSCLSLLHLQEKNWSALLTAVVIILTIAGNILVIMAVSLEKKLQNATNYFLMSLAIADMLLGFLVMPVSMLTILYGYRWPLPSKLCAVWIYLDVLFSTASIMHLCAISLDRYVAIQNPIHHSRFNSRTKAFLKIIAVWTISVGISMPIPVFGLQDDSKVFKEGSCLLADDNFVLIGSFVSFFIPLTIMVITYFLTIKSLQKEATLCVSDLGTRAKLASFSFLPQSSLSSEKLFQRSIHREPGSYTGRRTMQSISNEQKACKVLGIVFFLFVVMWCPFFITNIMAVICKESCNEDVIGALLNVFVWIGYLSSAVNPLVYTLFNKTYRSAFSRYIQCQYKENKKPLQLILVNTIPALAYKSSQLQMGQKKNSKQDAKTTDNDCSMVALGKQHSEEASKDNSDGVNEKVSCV

[5] = molecular target: 5-hydroxytryptamine receptor 2B (Homo sapiens, UniProt P41595); assay: Agonist activity at 5HT2B receptor (unknown origin) expressed in HEK293 cells co-expressing Gq assessed as induction of calcium mobilization measured at 1 sec interval for 60 secs by Fluo-4 calcium dye based FLIPR assay; assay type: cell-based; settings: hek293, 1 min
5-hydroxytryptamine receptor 2B, sequence (P41595 whole entry): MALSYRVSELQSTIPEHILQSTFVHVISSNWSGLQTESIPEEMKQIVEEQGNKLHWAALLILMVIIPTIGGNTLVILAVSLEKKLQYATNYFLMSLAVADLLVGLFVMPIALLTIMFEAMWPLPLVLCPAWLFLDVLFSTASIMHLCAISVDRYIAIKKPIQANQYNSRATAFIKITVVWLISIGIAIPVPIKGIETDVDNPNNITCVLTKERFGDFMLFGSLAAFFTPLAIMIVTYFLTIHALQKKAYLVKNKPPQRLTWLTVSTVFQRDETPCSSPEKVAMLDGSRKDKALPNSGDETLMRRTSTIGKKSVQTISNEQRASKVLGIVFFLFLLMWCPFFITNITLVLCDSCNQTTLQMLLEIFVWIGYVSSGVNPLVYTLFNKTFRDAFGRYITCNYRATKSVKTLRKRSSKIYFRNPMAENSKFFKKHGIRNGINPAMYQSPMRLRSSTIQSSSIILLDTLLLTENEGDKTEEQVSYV

[6] = Half life in ICR mouse at 5 mg/kg, iv by LC-MS/MS analysis; assay type: ADME, organism-based; settings: in vivo; summary of the method: as §1
[7] = AUC (0 to t) in ICR mouse at 5 mg/kg, iv by LC-MS/MS analysis; assay type: ADME, organism-based; settings: in vivo; summary of the method: as §1
[8] = Clearance in ICR mouse at 5 mg/kg, iv by LC-MS/MS analysis; assay type: ADME, organism-based; settings: in vivo; summary of the method: as §1
[9] = MRT in ICR mouse at 5 mg/kg, iv by LC-MS/MS analysis; assay type: ADME, organism-based; settings: in vivo; summary of the method: as §1
[10] = Volume of distribution at steady state in ICR mouse at 5 mg/kg, iv by LC-MS/MS analysis; assay type: ADME, organism-based; settings: in vivo, read-out: Vdss; summary of the method: as §1
[11] = Drug level in ICR mouse brain at 5 mg/kg, iv measured after 0.5 hrs by LC-MS/MS analysis; assay type: ADME, organism-based
Summary of the method: (§2)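 Male ICR mice (6-8 weeks, ~25 g) received compound in saline, 5 mg/kg iv or 10 mg/kg po. Brains collected at 0.5 and 2.0 h, saline-washed, weighed, homogenized in cold 50% methanol (1 g:3 mL). Plasma prepared from orbital blood. Samples held at -80 °C; LC-MS/MS quantitation. Brain/plasma ratio calculated from the two concentrations.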

[12] = Drug level in ICR mouse plasma at 5 mg/kg, iv measured after 0.5 hrs by LC-MS/MS analysis; assay type: ADME, organism-based; summary of the method: as §2
[13] = Ratio of drug level in ICR mouse brain to plasma at 5 mg/kg, iv measured after 0.5 hrs by LC-MS/MS analysis; assay type: ADME, organism-based; settings: read-out: BPR; summary of the method: as §2
[14] = Drug level in ICR mouse brain at 5 mg/kg, iv measured after 2 hrs by LC-MS/MS analysis; assay type: ADME, organism-based; summary of the method: as §2
[15] = Drug level in ICR mouse plasma at 5 mg/kg, iv measured after 2 hrs by LC-MS/MS analysis; assay type: ADME, organism-based; summary of the method: as §2
[16] = Ratio of drug level in ICR mouse brain to plasma at 5 mg/kg, iv measured after 2 hrs by LC-MS/MS analysis; assay type: ADME, organism-based; settings: read-out: BPR; summary of the method: as §2
[17] = Tmax in ICR mouse at 10 mg/kg, po by LC-MS/MS analysis; assay type: ADME, organism-based; settings: in vivo; summary of the method: as §1
[18] = Half life in ICR mouse at 10 mg/kg, po by LC-MS/MS analysis; assay type: ADME, organism-based; settings: in vivo; summary of the method: as §1
[19] = AUC (0 to t) in ICR mouse at 10 mg/kg, po by LC-MS/MS analysis; assay type: ADME, organism-based; settings: in vivo; summary of the method: as §1
[20] = MRT in ICR mouse at 10 mg/kg, po by LC-MS/MS analysis; assay type: ADME, organism-based; settings: in vivo; summary of the method: as §1
[21] = Oral bioavailability in ICR mouse at 10 mg/kg by LC-MS/MS analysis; assay type: ADME, organism-based; settings: in vivo; summary of the method: as §1
[22] = Drug level in ICR mouse brain at 10 mg/kg, po measured after 0.5 hrs by LC-MS/MS analysis; assay type: ADME, organism-based; summary of the method: as §2
[23] = Drug level in ICR mouse plasma at 10 mg/kg, po measured after 0.5 hrs by LC-MS/MS analysis; assay type: ADME, organism-based; summary of the method: as §2
[24] = Ratio of drug level in ICR mouse brain to plasma at 10 mg/kg, po measured after 0.5 hrs by LC-MS/MS analysis; assay type: ADME, organism-based; settings: read-out: BPR; summary of the method: as §2
[25] = Drug level in ICR mouse brain at 10 mg/kg, po measured after 2 hrs by LC-MS/MS analysis; assay type: ADME, organism-based; summary of the method: as §2
[26] = Drug level in ICR mouse plasma at 10 mg/kg, po measured after 2 hrs by LC-MS/MS analysis; assay type: ADME, organism-based; summary of the method: as §2
[27] = Ratio of drug level in ICR mouse brain to plasma at 10 mg/kg, po measured after 2 hrs by LC-MS/MS analysis; assay type: ADME, organism-based; settings: read-out: BPR; summary of the method: as §2

SMILES	Cmax [1]	Ki (D(1A) dopamine receptor)	Ki (D(4) dopamine receptor)	Ki (D(1B) dopamine receptor)	Ki [2]	IC50 [3]	Activity [4]	Activity [5]	half-life [6]	AUC(0-t) [7]	clearance [8]	MRT [9]	Vd [10]	concentration at 0.5 h [11]	concentration at 0.5 h [12]	Kp at 0.5 h [13]	concentration at 2 h [14]	concentration at 2 h [15]	Kp at 2 h [16]	Tmax [17]	further results
CCCN(CCCCNC(=O)c1ccc(-c2ccccn2)cc1)C[C@@H]1C[C@H]1c1cc(F)ccc1OC.Cl	43.2 ng/mL	4900 nM	575 nM	> 5000 nM	1120 nM	14500 nM	Active	Not Active	0.437 h	660 ng·h/mL	126 mL/min/kg	0.415 h	3.13 L/kg	530 ng/mL	446 ng/mL	1.19	19.4 ng/mL	12.7 ng/mL	1.53	0.25 h	Ki (D(2) dopamine receptor): 1350 nM; half-life [18]: 2.64 h; AUC(0-t) [19]: 49.5 ng·h/mL; MRT [20]: 3.72 h; bioavailability [21]: 3.8%; concentration at 0.5 h [22]: 8.21 ng/mL; concentration at 0.5 h [23]: 16.8 ng/mL; Kp at 0.5 h [24]: 0.49; concentration at 2 h [25]: 6.57 ng/mL; concentration at 2 h [26]: 8.4 ng/mL; Kp at 2 h [27]: 0.79
CCCN(CCCCNC(=O)c1ccc(-c2ccccn2)cc1)C[C@@H]1C[C@H]1c1cccc(Cl)c1Cl.Cl	118 ng/mL	1350 nM	676 nM	> 5000 nM	417 nM	10100 nM	Active	Not Active	0.576 h	976 ng·h/mL	84.8 mL/min/kg	0.808 h	4.11 L/kg	980 ng/mL	511 ng/mL	1.92	227 ng/mL	118 ng/mL	1.93	0.5 h	half-life [18]: 2.12 h; AUC(0-t) [19]: 254 ng·h/mL; MRT [20]: 2.77 h; bioavailability [21]: 13%; concentration at 0.5 h [22]: 26.7 ng/mL; concentration at 0.5 h [23]: 118 ng/mL; Kp at 0.5 h [24]: 0.23; concentration at 2 h [25]: 9.1 ng/mL; concentration at 2 h [26]: 44.1 ng/mL; Kp at 2 h [27]: 0.207
CCCN(CCCCNC(=O)c1cc2ccccc2[nH]1)C[C@@H]1C[C@H]1c1cccc(Cl)c1Cl.Cl	63.9 ng/mL	1380 nM	1050 nM	> 5000 nM	513 nM	> 30000 nM	Active	Not Active	3.12 h	629 ng·h/mL	117 mL/min/kg	3.4 h	23.8 L/kg	833 ng/mL	215 ng/mL	3.88	543 ng/mL	94.8 ng/mL	5.72	1 h	Ki (D(2) dopamine receptor): 537 nM; half-life [18]: 4.11 h; AUC(0-t) [19]: 428 ng·h/mL; MRT [20]: 6 h; bioavailability [21]: 34.1%; concentration at 0.5 h [22]: 51.3 ng/mL; concentration at 0.5 h [23]: 35.5 ng/mL; Kp at 0.5 h [24]: 1.45; concentration at 2 h [25]: 160 ng/mL; concentration at 2 h [26]: 67.7 ng/mL; Kp at 2 h [27]: 2.36
CCCN(CCCCNC(=O)c1ccc2ccccc2c1)C[C@@H]1C[C@H]1c1cccc(Cl)c1Cl.Cl	37.3 ng/mL	1290 nM	813 nM	> 5000 nM	427 nM	16100 nM	Active	Not Active	1.51 h	616 ng·h/mL	134 mL/min/kg	2.58 h	20.8 L/kg	3420 ng/mL	270 ng/mL	12.7	913 ng/mL	82.6 ng/mL	11.1	0.25 h	Ki (D(2) dopamine receptor): 676 nM; half-life [18]: 2.08 h; AUC(0-t) [19]: 81.1 ng·h/mL; MRT [20]: 2.59 h; bioavailability [21]: 6.6%; concentration at 0.5 h [22]: 23.2 ng/mL; concentration at 0.5 h [23]: 28.4 ng/mL; Kp at 0.5 h [24]: 0.82; concentration at 2 h [25]: 23.2 ng/mL; concentration at 2 h [26]: 16.4 ng/mL; Kp at 2 h [27]: 1.61
